Assay outcomes (PubChem)
STEP block – inhibitors of human striatal-enriched phosphatase STEP; P54829; recombinant STEP, OMFP fluorogenic substrate, fluorescence; inhibition, % at 20 µM; actives 0.25% (n = 360,000);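 active = inhibition at 20 µM, scaled per plate between control wells, above about 37%, limit read from the data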
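Material: STEP (striatal-enriched tyrosine phosphatase) enzyme, cell-free | Medium: 50 mM Bis-Tris pH 6.0 with 2.5 mM DTT and 0.005% Tween 20 | Read-out: Percent inhibition scaled to no-enzyme and uninhibited-enzyme controls, plate-pattern corrected | Signal: Fluorescence read at 480 nm ex / 540 nm em | Times: 20 min reaction, room temperature, in the dark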
SUMO1-SIM PPI – modulators of human SUMO1-mediated protein-protein interactions; inhibition, % at 20 µM; SUMO1 binding to a labelled peptide, TR-FRET, 1 h; actives 0.33% (n = 360,000); AID 602429; P63165; in the data active = inhibition above about 37%
Target sequence (P63165 whole entry, looked up): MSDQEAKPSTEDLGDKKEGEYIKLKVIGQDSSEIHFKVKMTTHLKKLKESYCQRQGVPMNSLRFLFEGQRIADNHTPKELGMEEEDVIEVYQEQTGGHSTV
LMPTP inh – blocks human LMPTP phosphatase | P24666 | recombinant LMPTP-A, OMFP fluorogenic substrate, fluorescence intensity | inhibition, % at 20 µM | actives 0.22% (n = 360,000) | AID 651560;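 active = compounds that cut the enzyme signal by at least half of the control window in the single-dose screen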
Target sequence (P24666 whole entry, looked up): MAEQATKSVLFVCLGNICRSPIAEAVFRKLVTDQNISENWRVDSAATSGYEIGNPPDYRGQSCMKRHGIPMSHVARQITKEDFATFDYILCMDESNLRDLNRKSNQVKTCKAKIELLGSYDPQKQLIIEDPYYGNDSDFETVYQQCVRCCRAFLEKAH
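Assay system: LMPTP-A, protein tyrosine phosphatase of low molecular weight / Medium: pH 6.0 Bis-Tris buffer with DTT and Triton X-100 / Schedule: 50 min enzyme reaction at room temperature, protected from light / Measured by: endpoint fluorescence intensity from OMFP dephosphorylation / Read-out basis: % inhibition relative to no-enzyme and uninhibited control wells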
Scp-1 inhibitor – blocks human Scp-1 phosphatase activity. inhibition, % at 20 µM. Recombinant Scp1, phosphopeptide, malachite green phosphate absorbance. AID 493091. actives 0.88% (n = 340,000);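 active = inhibition above about 50% at 20 µM, limit read from the data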
Target sequence (Q9GZU7 76-261 limits assumed): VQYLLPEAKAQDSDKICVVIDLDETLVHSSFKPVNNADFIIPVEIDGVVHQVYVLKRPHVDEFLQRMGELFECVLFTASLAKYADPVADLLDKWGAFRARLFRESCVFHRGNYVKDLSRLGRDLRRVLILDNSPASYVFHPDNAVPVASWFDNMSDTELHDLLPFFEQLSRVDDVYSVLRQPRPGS
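Assay system: SCP-1 catalytic fragment, aa 76-261 | Buffer or medium: Tris acetate buffer pH 5.5 with MgCl2 and Tween-20 | Compound: One concentration, 20 µM, with 1.0% DMSO | Also added: Phospho 17-mer peptide substrate | Signal: Absorbance at 630 nm | Incubation: 45 min enzyme reaction at room temperature | Measure: % inhibition of SCP-1 phosphate liberation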
FAS TE block – blocks the thioesterase domain of human fatty acid synthase | actives 0.67% (n = 360,000) | inhibition, % at 15 µM | recombinant FAS-TE, OMFH fluorogenic substrate, fluorescence endpoint;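 active = compounds whose normalised, plate-corrected inhibition of enzyme fluorescence in the single-dose primary screen is 50% or more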
Scp1 confirm – Scp-1 (human) inhibition, single-dose confirmed; shares compounds with Scp-1 inhibitor; recombinant SCP-1 catalytic domain, phosphate release, malachite green absorbance; inhibition, % at 20 µM; actives 61% (n = 2,500)
Scp-1 MG ctr – interferes with malachite green readout, flagging false Scp-1 hits; AID 540313; shares compounds with Scp-1 inhibitor; Colorimetric interference counterscreen, malachite green absorbance 630 nm; apparent inhibition (interference), % at 20 µM; 2,500 tested, under 10 active;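 note: compounds added after enzyme reaction finished so only phosphate colour detection is probed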
Scp-1 Tm shift – Scp-1 (human) binding by thermal shift; Recombinant SCP1, Sypro Orange thermal shift Tm; thermal shift relative to vanadate control, % at 40 µM; shares compounds with Scp-1 inhibitor; actives 25% (n = 1,500); AID 540329;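 active = substances whose mean melting-temperature shift, as a percentage of the reference inhibitor's shift, reaches about 5.3%, limit read from the data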
Hits are given with their value; i = inactive; nt = not tested or not shown; ! = not confirmed by another sample. Most compounds without a hit are left out; they make up all but 1.9% or so of the library.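 Rule for the calls, unless noted: active = inhibition of at least 30% at 20 µM; inactive = the rest.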

SMILES	STEP block	SUMO1-SIM PPI	LMPTP inh	Scp-1 inhibitor	FAS TE block	Scp1 confirm	Scp-1 MG ctr	Scp-1 Tm shift
Cc1ccc(Cl)cc1NC(=O)CSc1sc2c(O)cc(=O)[nH]c2c1C#N	i	i	i	56	i	62	i	16
Cc1ccc(OCC(=O)NNC(=O)c2ccc(NC(=O)C3CC3)cc2)c(C)c1	i	i	i	i	i	nt	nt	nt
Cc1ccc(C)n1-c1ccc(-c2ccnc(N)n2)cc1	i	i	i	i	i	nt	nt	nt
Cc1ccc(-c2cc(C(=O)N/N=C/c3ccccc3)n[nH]2)o1	i	i	i	i	i	nt	nt	nt
COc1ccc(-c2ccc3c(c2)S(=O)(=O)c2cccc(C(=O)NCCOc4ccccc4)c2C3=O)cc1OC	i	i	i	i	i	nt	nt	nt
CCOc1ccc(C=NNc2ccc(S(=O)(=O)Nc3ccccc3C(=O)O)cc2[N+](=O)[O-])cc1OC	98	i	i	72	i	86	i	17
CC(=O)c1ccc(NC(=O)CCS(=O)(=O)c2ccc3c(c2)n(C)c(=O)c(=O)n3C)cc1	i	i	i	71	i	31	i	i
O=C1NC(c2ccccc2)=C(c2ccc3ccccc3n2)C(c2ccccc2)N1 (configuration not stated)	i	i	i	59	i	i	i	nt
O=C(CCCOc1ccc(Cl)cc1Cl)N/N=C/c1cccc([N+](=O)[O-])c1	i	i	i	92	i	55	i	i
C[C@H](CO)N1C[C@H](C)[C@@H](CN(C)C(=O)NC2CCCCC2)Oc2ccc(NS(=O)(=O)c3cccs3)cc2C1=O	i	i	i	56	i	i	i	nt
CCOC(=O)c1cccc(NC(=O)Cn2cc3c(n2)CCC(C)C3)c1 (configuration not stated)	i	i	i	68	i	i	i	nt
CC1=NNC(=O)C1CCC(=O)N/N=C/c1ccco1 (configuration not stated)	i	i	i	i	i	46	i	i
CSCCC(NC(=O)C1CCCC1)c1nnc2ccccn12 (configuration not stated)	i	i	i	i	i	nt	nt	nt
Cc1cc(NC(=O)CSc2sc3c(O)cc(=O)[nH]c3c2C#N)ccc1Br	i	i	i	59	i	52	i	17
O=C(CSc1ccc(F)cc1)Nc1ccc2c(c1)C(=O)NC2=O	i	i	i	i	i	nt	nt	nt
O=C(Nc1nccs1)c1cc(-c2ccco2)nc2ccccc12	i	i	i	50	i	60	i	8.6
COc1ccc(S(=O)(=O)NCCSC(C)(C)C)c(Cl)c1Cl	i	i	i	60	i	34	i	i
O=c1[nH][nH]c2c1[C@H](c1ccccc1)O[C@H](C1CCCCC1)C2	nt	i	i	nt	i	nt	nt	nt
O=S(=O)(c1ccc(S(=O)(=O)N(Cc2ccccc2)Cc2ccco2)cc1)N1CCCC1	i	i	i	i	i	nt	nt	nt
C(=N\Nc1nc(Nc2ccccc2)nc(N2CCOCC2)n1)/c1c[nH]c2ccccc12	nt	nt	nt	i	nt	nt	nt	nt
CCc1nc(SCC(=O)O)c(C#N)c2c1CCCC2	i	i	i	i	i	nt	nt	nt
COc1cc(-c2cc(=O)c3c(C)cc(O)cc3o2)cc(OC)c1OC	i	i	i	i	i	nt	nt	nt
N=C1S/C(=C\c2ccco2)C(=O)N1c1ccc2c(c1)OCO2	i	i	i	79	i	46	i	i
O=c1c2c3c(sc2nc(NCCO)n1Cc1ccco1)CCCCC3	i	i	i	i	i	nt	nt	nt
CC1=NN(c2ccccc2)C(=O)C1CCC#N (configuration not stated)	i	i	i	nt	i	nt	nt	nt
SMILES	STEP block	SUMO1-SIM PPI	LMPTP inh	Scp-1 inhibitor	FAS TE block	Scp1 confirm	Scp-1 MG ctr	Scp-1 Tm shift
Cc1ccccc1-c1cnc2c(c1)C(=O)N([C@H](C)CO)C[C@@H](C)[C@H](CN(C)C(=O)c1ccncc1)O2	i	i	i	nt	i	nt	nt	nt
COc1cc(CNc2ncnc3c2ncn3[C@H]2CN(Cc3ccncc3)C[C@@H](CO)O2)cc(OC)c1OC	i	i	i	nt	i	nt	nt	nt
O=S(=O)(NCCCCNS(=O)(=O)c1ccc(F)cc1)c1ccc(F)cc1	i	i	i	i	i	nt	nt	nt
Nc1ccc(-c2nc3ccc(N)cc3[nH]2)cc1	i	i	i	i	i	nt	nt	nt
O=C(Nc1ccc2c(c1)C(=O)NC2=O)c1cccc(Cl)c1	i	i	i	54	i	66	i	i
CSc1ccccc1NC(=O)CN1CCN(S(=O)(=O)c2ccccc2[N+](=O)[O-])CC1	i	i	i	i	i	nt	nt	nt
Cc1cccc(C(=O)N=c2c(C#N)cc3c(=O)n4cccc(C)c4nc3n2Cc2ccco2)c1	i	51!	i	85!	i	46	i	15
CCCCC(CC)CO (configuration not stated)	i	i	i	i	i	nt	nt	nt
O=C(NC1CCCC1)C1c2ccccc2OCC(=O)N1C1CC1 (configuration not stated)	nt	i	i	nt	i	nt	nt	nt
COc1ccccc1NC1=C(Cl)C(=O)OC1OC(=O)c1ccco1 (configuration not stated)	i	i	i	i	i	nt	nt	nt
COC(=O)CS(=O)(=O)c1nnc([C@H](Cc2ccccc2)NC(=O)OC(C)(C)C)o1	i	i	i	i	i	nt	nt	nt
CCOc1ccc(CNC(=O)Cn2nc(C)c3c(C)n(-c4ccc(C)cc4)nc3c2=O)cc1	i	i	i	85	i	62	i	i
COc1ccc(NC(=O)C(c2cc3ccccc3o2)n2c(=O)c(-c3cc4ccccc4[nH]3)nc3ccccc32)cc1 (configuration not stated)	nt	i	i	nt	nt	nt	nt	nt
CCCN(CC(=O)Nc1ccccc1C)C(=O)C1CC(=O)N(c2ccccc2OCC)C1 (configuration not stated)	i	i	i	i	i	nt	nt	nt
CCN(CC)CCNC(C(=O)Nc1cc(C(F)(F)F)ccc1Cl)c1ccccc1 (configuration not stated)	i	i	i	91	i	91	i	i
CCOC(=O)c1coc(C(=O)OCC)c1C(=O)OCC	i	i	i	i	i	nt	nt	nt
CCCN(CC(=O)Nc1ccccc1C)C(=O)C1CC(=O)N(Cc2ccccc2)C1 (configuration not stated)	i	i	i	i	i	i	i	nt
